From ChEMBL document CHEMBL3286120, “Design and synthesis of novel soluble 2,5-diketopiperazine derivatives as potential anticancer agents” (Eur J Med Chem, 2014)

Legend:
[1] = Cytotoxicity against human BGC823 cells assessed as reduction in cell viability after 72 hrs by CCK8 assay; type: functional, cell-based, BGC-823
How it was run: (§1)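 Cells kept in RPMI or DMEM with 10% FBS and 1% penicillin/streptomycin at 37 °C in 5% CO2. Seeded at 400-800 cells/well in 384-well plates and exposed to varying compound concentrations, with solution-only control, for 72 h. CCK8 reagent added, then absorbance read at 450 nm. Plinabulin and TSA were positive controls. Mean SD of three experiments.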

MOLT-4 = assay: Cytotoxicity against human MOLT4 cells assessed as reduction in cell viability after 72 hrs by CCK8 assay; type: functional, cell-based; how it was run: as §1
[2] = Cytotoxicity against human HuH7 cells assessed as reduction in cell viability after 72 hrs by CCK8 assay; type: functional, cell-based, Huh-7; how it was run: as §1
K562 [3] = assay: Cytotoxicity against human K562 cells assessed as viable cells at 10 uM after 24 hrs by CCK8 assay relative to control; type: functional; conditions: K562, 24 h, read-out: Activity
How it was run: (§2)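 Viability of U937, K562 and H1975 cells cultured in RPMI or DMEM with 10% FBS and 1% penicillin/streptomycin at 37 °C in 5% CO2. Cells treated at two fixed concentrations (5 or 10) for 24 or 48 h. Viable cells measured by CCK8 and expressed relative to control. Mean SD of three experiments.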

K562 [4] = assay: Cytotoxicity against human K562 cells assessed as reduction in cell viability after 72 hrs by CCK8 assay; type: functional, cell-based; how it was run: as §1
U-937 [5] = assay: Cytotoxicity against human U937 cells assessed as viable cells at 5 uM after 24 hrs by CCK8 assay relative to control; type: functional; conditions: U-937, 24 h, read-out: Activity; how it was run: as §2
NCI-H1975 [6] = assay: Cytotoxicity against human NCI-H1975 cells assessed as viable cells at 5 uM after 24 hrs by CCK8 assay relative to control; type: functional; conditions: NCI-H1975, 24 h, read-out: Activity; how it was run: as §2
K562 [7] = assay: Cytotoxicity against human K562 cells assessed as viable cells at 5 uM after 48 hrs by CCK8 assay relative to control; type: functional; conditions: K562, 48 h, read-out: Activity; how it was run: as §2
K562 [8] = assay: Cytotoxicity against human K562 cells assessed as viable cells at 10 uM after 48 hrs by CCK8 assay relative to control; type: functional; conditions: K562, 48 h, read-out: Activity; how it was run: as §2
NCI-H1975 [9] = assay: Cytotoxicity against human NCI-H1975 cells assessed as reduction in cell viability after 72 hrs by CCK8 assay; type: functional, cell-based; how it was run: as §1
U-937 [10] = assay: Cytotoxicity against human U937 cells assessed as viable cells at 5 uM after 48 hrs by CCK8 assay relative to control; type: functional; conditions: U-937, 48 h, read-out: Activity; how it was run: as §2
U-937 [11] = assay: Cytotoxicity against human U937 cells assessed as viable cells at 10 uM after 48 hrs by CCK8 assay relative to control; type: functional; conditions: U-937, 48 h, read-out: Activity; how it was run: as §2
A549 = assay: Cytotoxicity against human A549 cells assessed as reduction in cell viability after 72 hrs by CCK8 assay; type: functional, cell-based; how it was run: as §1
MCF7 = assay: Cytotoxicity against human MCF7 cells assessed as reduction in cell viability after 72 hrs by CCK8 assay; type: functional, cell-based; how it was run: as §1
NCI-H1975 [12] = assay: Cytotoxicity against human NCI-H1975 cells assessed as viable cells at 5 uM after 48 hrs by CCK8 assay relative to control; type: functional; conditions: NCI-H1975, 48 h, read-out: Activity; how it was run: as §2
U-937 [13] = assay: Cytotoxicity against human U937 cells assessed as viable cells at 10 uM after 24 hrs by CCK8 assay relative to control; type: functional; conditions: U-937, 24 h, read-out: Activity; how it was run: as §2
NCI-H1975 [14] = assay: Cytotoxicity against human NCI-H1975 cells assessed as viable cells at 10 uM after 48 hrs by CCK8 assay relative to control; type: functional; conditions: NCI-H1975, 48 h, read-out: Activity; how it was run: as §2
K562 [15] = assay: Cytotoxicity against human K562 cells assessed as viable cells at 5 uM after 24 hrs by CCK8 assay relative to control; type: functional; conditions: K562, 24 h, read-out: Activity; how it was run: as §2
HL-60 = assay: Cytotoxicity against human HL60 cells assessed as reduction in cell viability after 72 hrs by CCK8 assay; type: functional, cell-based; how it was run: as §1
HeLa = assay: Cytotoxicity against human HeLa cells assessed as reduction in cell viability after 72 hrs by CCK8 assay; type: functional, cell-based; how it was run: as §1
NCI-H1975 [16] = assay: Cytotoxicity against human NCI-H1975 cells assessed as viable cells at 10 uM after 24 hrs by CCK8 assay relative to control; type: functional; conditions: NCI-H1975, 24 h, read-out: Activity; how it was run: as §2
U-937 [17] = assay: Cytotoxicity against human U937 cells assessed as reduction in cell viability after 72 hrs by CCK8 assay; type: functional, cell-based; how it was run: as §1
[18] = Homo sapiens, BGC-823, 72 h, read-out: IC50
[19] = Homo sapiens, MOLT-4, 72 h, read-out: IC50
[20] = Homo sapiens, Huh-7, 72 h, read-out: IC50
[21] = Homo sapiens, K562, 72 h, read-out: IC50
[22] = Homo sapiens, NCI-H1975, 72 h, read-out: IC50
[23] = Homo sapiens, A549, 72 h, read-out: IC50
[24] = Homo sapiens, MCF7, 72 h, read-out: IC50
[25] = Homo sapiens, HL-60, 72 h, read-out: IC50
[26] = Homo sapiens, HeLa, 72 h, read-out: IC50
[27] = Homo sapiens, U-937, 72 h, read-out: IC50

Row | SMILES | IC50 [1, 18] [nM] | IC50 (MOLT-4; [19]) [nM] | IC50 [2, 20] [nM] | IC50 (K562 [4]; [21]) [nM] | IC50 (NCI-H1975 [9]; [22]) [nM] | IC50 (A549; [23]) [nM] | IC50 (MCF7; [24]) [nM] | IC50 (HL-60; [25]) [nM] | IC50 (HeLa; [26]) [nM] | IC50 (U-937 [17]; [27]) [nM] | IC50 ([1]; bgc-823) | IC50 ([2]; huh-7) | IC50 (NCI-H1975 [9]; nci-h1975) | IC50 (A549; a549) | IC50 (MOLT-4; molt-4) | IC50 (K562 [4]; k562) | IC50 (MCF7; mcf7) | IC50 (HL-60; hl-60) | IC50 (HeLa; hela) | IC50 (U-937 [17]; u-937) | further results
1 | C=CCn1c(=O)/c(=C\c2cccc(Cl)c2Cl)[nH]c(=O)/c1=C\c1ccccc1OC | 2200 | 1200 | 1200 | 900 | 4500 | 2300 | 2100 | 2000 | 1600 | 500 |  |  |  |  |  |  |  |  |  |  | viability at 10 µM (K562 [3]): 103%; viability at 5 µM (U-937 [5]): 7%; viability at 5 µM (NCI-H1975 [6]): 107%; viability at 5 µM (K562 [7]): 24.2%; viability at 10 µM (K562 [8]): 14.9%; viability at 5 µM (U-937 [10]): 0.9%; viability at 10 µM (U-937 [11]): 1.3%; viability at 5 µM (NCI-H1975 [12]): 42.7%; viability at 10 µM (U-937 [13]): 8.7%; viability at 10 µM (NCI-H1975 [14]): 42.6%; viability at 5 µM (K562 [15]): 104%; viability at 10 µM (NCI-H1975 [16]): 98.9%
2 | C=CCn1c(=O)/c(=C\c2cc(Br)ccc2F)[nH]c(=O)/c1=C\c1ccccc1OC |  | 12900 |  | 5100 |  |  | 28100 | 17400 | 34600 | 4700 | Not Active | Not Active | Not Active | Not Active |  |  |  |  |  |  | 
3 | C=CCn1c(=O)/c(=C\c2ccc(F)c(Br)c2)[nH]c(=O)/c1=C\c1ccccc1OC |  |  |  |  |  |  |  |  |  |  | Not Active | Not Active | Not Active | Not Active | Not Active | Not Active | Not Active | Not Active | Not Active | Not Active | 
4 | C=CCn1c(=O)/c(=C\c2ccc(C)cc2)[nH]c(=O)/c1=C\c1ccccc1OC |  |  |  |  |  |  |  |  |  |  | Not Active | Not Active | Not Active | Not Active | Not Active | Not Active | Not Active | Not Active | Not Active | Not Active | 
5 | CC(/C=C/C(=O)NO)=C\[C@@H](C)C(=O)c1ccc(N(C)C)cc1 [TRICHOSTATIN] | 80 | 30 | 100 | 410 | 210 | 50 | 60 | 80 | 110 | 100 |  |  |  |  |  |  |  |  |  |  | 
